The values that follow come from ChEMBL document CHEMBL4765329, “Exploration of carbamide derived pyrimidine-thioindole conjugates as potential VEGFR-2 inhibitors with anti-angiogenesis effect” (Eur J Med Chem, 2020).

The subject of experiment [1] is MDA-MB-231. Nature of the experiment: Induction of apoptosis in human MDA-MB-231 cells assessed as late apoptotic cells at 2.5 uM measured after 48 hrs by Annexin V-FITC/Propidium iodide stain based flow cytometry assay (reference value: 1.2%). The experiment is classed as functional. Background: In flow cytometry, cells or beads pass a laser one at a time.
Experiment [2] has as its system MDA-MB-231. Nature of the experiment: Induction of apoptosis in human MDA-MB-231 cells assessed as late apoptotic cells at 5 uM measured after 48 hrs by Annexin V-FITC/Propidium iodide stain based flow cytometry assay (reference value: 1.2%). The experiment is classed as functional.
Experiment [3] deals with MDA-MB-231. Nature of the experiment: Antimigratory activity against human MDA-MB-231 cells assessed as inhibition of cell migration at 2.5 uM measured after 24 hrs by phase contrast microscope based wound healing assay. The experiment is classed as functional. In outline: (§1)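 Confluent MDA-MB-231 monolayers (DMEM, 10% FBS) were scratched with a sterile pipette tip and then treated. Wound closure was imaged by phase contrast microscopy after 24 h and compared with untreated control.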

Experiment [4] has as its system HUVEC. Nature of the experiment: Antimigratory activity against human HUVEC cells assessed as inhibition of cell invasion measured by inverted fluorescence microscope based transwell assay. Type of experiment: functional. The settings on record: dose 2.5-5 µM. The gist of the method:
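A Boyden chamber (transwell) invasion assay used HUVECs passing through Matrigel and a membrane barrier. Treatment was 2.5 and 5 µM, with a reference VEGFR-2 inhibitor as standard. Invaded cells on the bottom side were compared with untreated control.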

The test system of experiment [5] is MDA-MB-231. Nature of the experiment: Induction of apoptosis in human MDA-MB-231 cells assessed as induction of morphological changes by measuring nuclear shrinkage and fragmentation in nucleus measured after 48 hrs by Hoechst stain based flourescence assay in relative to control. Type of experiment: functional, cell-based. The following applies: dose 2.5-5 µM. The gist of the method:
(§2)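 MDA-MB-231 cells were treated at 2.5 and 5 µM and stained with Hoechst. Nuclei were examined by fluorescence for chromatin condensation, nuclear shrinkage, and pyknotic or fragmented nuclei against untreated control.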

In experiment [6] the test system is HepG2. The experiment in a line: cells. The settings on record: Homo sapiens, HepG2, 72 h.
For experiment [7], the system named is MDA-MB-231. Nature of the experiment: Induction of mitochondrial membrane potential loss in human MDA-MB-231 cells assessed as increase in depolarised cells measured after 48 hrs by JC-1 stain based flow cytometry assay relative to control. Type of experiment: functional, cell-based. The following applies: dose 2.5-5 µM. The gist of the method:
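MDA-MB-231 cells were treated at 2.5 and 5 µM and stained with JC-1. Depolarised mitochondria were scored by green monomer signal and healthy mitochondria by red J-aggregates, against control.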

Experiment [8] deals with PC-3. The experiment in a line: cells. The following applies: Homo sapiens, PC-3, 72 h.
Experiment [9] relates to HUVEC. The experiment in a line: Antiangiogenic activity against human HUVEC cells assessed as inhibition of tube formation measured after 16 hrs by matrigel based tube formation assay. The experiment is classed as functional, cell-based. The settings on record: dose 2.5-5 µM. In outline:
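HUVECs were plated on Matrigel with 2.5 and 5 μM test agent, alongside a reference VEGFR-2 inhibitor. Tube networks were imaged, and quantification covered cell-covered area, tube length, branching points and total loops.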

Experiment [10] deals with MDA-MB-231. Nature of the experiment: Induction of apoptosis in human MDA-MB-231 cells assessed as viable cells at 2.5 uM measured after 48 hrs by Annexin V-FITC/Propidium iodide stain based flow cytometry assay (reference value: 95.3%). Type of experiment: functional. The settings on record: read-out: Activity.
Experiment [11] relates to MDA-MB-231. Nature of the experiment: Induction of mitochondrial membrane potential loss in human MDA-MB-231 cells assessed as generation of ROS at 2.5 uM measured after 48 hrs by carboxy […] stain based flow cytometry assay relative to control. Type of experiment: functional, cell-based. In outline: (§3)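 MDA-MB-231 cells were treated at several doses and stained with carboxy-H2DCFDA. ROS were read as green DCF fluorescence relative to untreated control.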

Experiment [12] concerns MDA-MB-231. Nature of the experiment: Induction of apoptosis in human MDA-MB-231 cells assessed as early apoptotic cells at 5 uM measured after 48 hrs by Annexin V-FITC/Propidium iodide stain based flow cytometry assay (reference value: 3.2%). Type of experiment: functional.
Experiment [13] concerns MDA-MB-231. The experiment in a line: Induction of apoptosis in human MDA-MB-231 cells assessed as induction of morphological changes by measuring chromatin condensation measured after 48 hrs by Hoechst stain based flourescence assay in relative to control. Type of experiment: functional, cell-based. The settings on record: dose 2.5-5 µM. In outline: as §2
Experiment [14] deals with A549. The experiment in a line: cells. The settings on record: Homo sapiens, A549, 72 h.
The subject of experiment [15] is MDA-MB-231. The experiment in a line: Induction of mitochondrial membrane potential loss in human MDA-MB-231 cells assessed as generation of ROS at 5 uM measured after 48 hrs by carboxy […] stain based flow cytometry assay relative to control. The experiment is classed as functional, cell-based. The gist of the method: as §3
The test system of experiment [16] is MDA-MB-231. Nature of the experiment: Induction of apoptosis in human MDA-MB-231 cells assessed as necrotic cells at 2.5 uM measured after 48 hrs by Annexin V-FITC/Propidium iodide stain based flow cytometry assay (reference value: 0.3%). Type of experiment: functional.
The test system of experiment [17] is MDA-MB-231. Nature of the experiment: Induction of apoptosis in human MDA-MB-231 cells assessed as viable cells at 5 uM measured after 48 hrs by Annexin V-FITC/Propidium iodide stain based flow cytometry assay (reference value: 95.3%). Type of experiment: functional. The following applies: read-out: Activity.
Experiment [18] deals with MDA-MB-231. The experiment in a line: Induction of apoptosis in human MDA-MB-231 cells assessed as necrotic cells at 5 uM measured after 48 hrs by Annexin V-FITC/Propidium iodide stain based flow cytometry assay (reference value: 0.3%). Type of experiment: functional.
In experiment [19] the test system is MDA-MB-231. Nature of the experiment: Antimigratory activity against human MDA-MB-231 cells assessed as inhibition of cell migration at 5 uM measured after 24 hrs by phase contrast microscope based wound healing assay. Type of experiment: functional. The gist of the method:
as §1

Experiment [20] has as its system MDA-MB-231. The experiment in a line: Induction of apoptosis in human MDA-MB-231 cells assessed as early apoptotic cells at 2.5 uM measured after 48 hrs by Annexin V-FITC/Propidium iodide stain based flow cytometry assay (reference value: 3.2%). Type of experiment: functional.

Activity calls are given as the source filed them. No cut-off for these calls is given here.

As usually defined, the IC50 is the concentration needed to halve the response being measured. A lower IC50 goes with inhibition by little substance. `O=C(Nc1ccc(Cl)cc1)Nc1nc(Sc2c[nH]c3ccccc23)cc(N2CCCC2)n1`: the Activity in [1] was 3.8%; in [2], 11.2%; in experiment [5], “Dose-dependent effect”; in experiment [12], 36.6%; in experiment [13], “Dose-dependent effect”; in [16], 0.5%. Moreover, the Activity in [18] worked out at 0.9%; in [20] it was 19.4%. Moreover, the inhibition entry in experiment [3] and in [19] was “Active” throughout. Further, the inhibition result in experiment [4] and in [9] was “Dose-dependent effect” each time. Besides, the IC50 in experiment [6] was 7.87 µM; in [8], 10.4 µM; in experiment [14], 6.41 µM. The result in [7], in [11] and in [15] was Active. Further, the viability at 2.5 µM in experiment [10] stood at 76.2%. The viability at 5 µM in [17] turned out to be 51.4%.

Turning to `Cc1ccc(C)c(NC(=O)Nc2nc(Sc3c[nH]c4ccccc34)cc(N3CCCCC3)n2)c1`, the Activity entry in experiment [5] and in experiment [13] was “Dose-dependent effect” throughout. In addition, the values for the half-inhibitory concentration (IC50) in experiment [6], in experiment [8] and in experiment [14] were 6.44 µM, more than 50 µM and 25.4 µM, respectively. Further, the outcome in [7], in experiment [11] and in experiment [15] was Active.
